Experimental data of several laboratories.
Each line is one published result; the experiments were not run side by side.
Target: Homeodomain-interacting protein kinase 1 (HIPK1, Homo sapiens, UniProt Q86Z02)

Compound	assay	conditions	measurement	result
O=C(NCCCC1CCCCC1)c1ccc(CNC(=O)c2cnn(-c3ccccc3)c2C(F)(F)F)cc1	cell-free assay, competition with immobilised ligand	0.1 µM	remaining binding	99%
CCN(CC)CCNC(=O)c1c(C)[nH]c(/C=C2\C(=O)Nc3ccc(F)cc32)c1C	enzyme activity, inhibitor	0.3 µM	inhibition	26%
Cc1cc(NC(=O)c2cccc3cc(-c4cccc5[nH]nc(N)c45)ccc23)ccc1F	enzyme activity, inhibitor	0.1 µM	activity vs control	95%
O=C(O)c1ccc2c(c1)nc(Nc1ccc(F)c(Cl)c1)c1ccncc12	enzyme activity, inhibitor, radiometric	1 µM	remaining activity	8%
Cc1noc([C@H]2C[C@@H](c3ccc(C(F)(F)F)cc3)CN(C(=O)N3CCS(=O)(=O)C3)C2)n1	cell-free assay, competition with immobilised ligand	1 µM	remaining binding	82%
CCCS(=O)(=O)Nc1ccc(F)c(C(=O)c2c[nH]c3ncc(-c4ccc(Cl)cc4)cc23)c1F	enzyme activity, inhibitor	1 µM	inhibition	< 10%
COc1cc(Nc2cnc(C#N)c(O[C@H](C)CN(C)C)n2)ncc1-c1cnn(C)c1	enzyme activity, inhibitor, radiometric	1 µM	remaining activity	95%
O=C(O)c1ccc2c(c1)nc(Nc1ccc(F)c(Cl)c1)c1ncncc12	enzyme activity, inhibitor, radiometric	1 µM	remaining activity	6%
CC1=C(C#N)C(c2ccc3c(c2)c(NC(=O)c2ccccc2C)nn3C)C(C#N)=C(C)N1	cell-free assay, competition with immobilised ligand	1 µM	remaining binding	71%
COc1cc2c(N3CCN(C(=O)Nc4ccc(OC(C)C)cc4)CC3)ncnc2cc1OCCCN1CCCCC1	cell-free assay	0.5 µM	remaining signal	98.9%
O=C(O)c1ccc2c(c1)nc(NCCc1ccccc1)c1ccncc12	enzyme activity, inhibitor, radiometric	1 µM	remaining activity	12%
Cn1cc(Cl)c2c(Oc3c(F)cc(Nc4cc(Cl)nc(N)n4)cc3F)ccnc21	cell-free assay, competition with immobilised ligand	0.1 µM	remaining binding	100%
N#CCCc1ccc2c(c1)-c1[nH]c3ccc([N+](=O)[O-])cc3c1CC(=O)N2	cell-free assay	0.5 µM	remaining signal	97.9%
O=C(O)c1ccc2c(c1)nc(NCCc1cccc(Cl)c1)c1ncncc12	enzyme activity, inhibitor, radiometric	1 µM	remaining activity	35%
FC(F)c1nc2ccccc2n1-c1nc(N2CCOCC2)nc(N2CCOCC2)n1	enzyme activity, inhibitor	10 µM	remaining activity	100%
Cc1nccc(COC(=O)N2C[C@@H]3[C@@H](CNC(=O)c4ccc5[nH]nnc5c4)[C@@H]3C2)n1	cell-free assay, competition with immobilised ligand	1 µM	remaining binding	82%
O=C(O)c1ccc2c(c1)nc(NCCc1ccccc1)c1ncncc12	enzyme activity, inhibitor, radiometric	1 µM	remaining activity	18%
Nc1ncnc2occ(-c3ccc(NC(=O)Nc4cc(C(F)(F)F)ccc4F)cc3)c12	cell-free assay, inhibitor	20 µM	remaining signal	0.1%
CNC(=O)c1ccc(Nc2ncc(C(F)(F)F)c(NCc3nccnc3N(C)S(C)(=O)=O)n2)cc1	cell-free assay, competition with immobilised ligand	0.1 µM	remaining binding	27%
O=C(O)c1ccc2c(c1)nc(NCCc1cccc(Cl)c1)c1ccncc12	enzyme activity, inhibitor, radiometric	1 µM	remaining activity	20%
CNC(=O)Nc1ccc2c(c1)CC[C@@]21OC(=O)N(CC(=O)N(Cc2ccc(F)cc2)[C@@H](C)C(F)(F)F)C1=O	cell-free assay, competition with immobilised ligand	1 µM	remaining binding	85%
CNC(=O)c1cc(Oc2ccc(NC(=O)Nc3ccc(Cl)c(C(F)(F)F)c3)cc2)ccn1	enzyme activity, inhibitor	10 µM	inhibition	61%
